Tests used:
sigma-2 receptor = biological target: T1, sigma-2 receptor (Rattus norvegicus, UniProt Q5U3Y7); test: radioligand competition with [3H]RHM-1 in rat liver membranes; format: binding; details: read-out: Ki for sigma-2 receptors
T1 sequence (Q5U3Y7 1-176): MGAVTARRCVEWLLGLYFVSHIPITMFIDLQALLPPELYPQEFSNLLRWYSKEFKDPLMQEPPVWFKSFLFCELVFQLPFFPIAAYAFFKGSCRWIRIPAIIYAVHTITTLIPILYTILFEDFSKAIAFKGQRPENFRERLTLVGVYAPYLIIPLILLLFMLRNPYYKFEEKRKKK
How it was run: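 Rat liver membrane homogenate (~300 μg protein) in 50 mM Tris-HCl, pH 8.0, incubated 60 min at 25°C with 1 nM [³H]RHM-1 (80 Ci/mmol) and test compound at 0.1 nM–10 μM. Stopped with cold 10 mM Tris-HCl/150 mM NaCl, pH 7.4, filtered onto glass-fiber filters presoaked 1 h in 50 mM Tris-HCl, washed three times ice-cold, scintillation counted. Nonspecific binding: 10 μM haloperidol.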

sigma-1 receptor = sigma-1 receptor (Cavia porcellus, UniProt Q60492); test: radioligand competition with [3H]; format: binding; details: read-out: Ki for sigma-1 receptors
Sequence of sigma-1 receptor (Q60492 whole entry): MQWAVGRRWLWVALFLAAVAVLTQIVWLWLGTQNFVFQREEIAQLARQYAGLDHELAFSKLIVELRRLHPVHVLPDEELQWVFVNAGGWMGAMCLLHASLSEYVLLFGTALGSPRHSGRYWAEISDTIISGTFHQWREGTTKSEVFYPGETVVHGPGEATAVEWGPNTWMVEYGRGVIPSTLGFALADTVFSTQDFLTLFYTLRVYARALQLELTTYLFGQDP

O[C@@H](CN1[C@@H]2CC[C@H]1CC(c1ccccc1)C2)c1cccc(Br)c1 (some centres unmarked) [RHM-138]
Ki (sigma-2 receptor): 12.3 nM | Ki (sigma-1 receptor): 544 nM

Reference: paper PMC3923374 (Analytical biochemistry, 2013)
